Values after ≈ are worked out from the molar mass of the structure shown.
Experiments:
Staphylococcus aureus [1] = assay: Synergistic antibacterial activity against multidrug-resistant Staphylococcus aureus isolate 1449 assessed as fractional Inhibitory concentration index in presence of cloxacillin by broth microdilution assay; format: functional
How it was run: (§1)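 CLSI broth microdilution run on clinical MRSA isolates with each β-lactam alone, the test agent alone, and the two combined; agents dissolved in DMSO. Growth inhibition was read by eye. FIC index = FIC(compound) + FIC(β-lactam), where each FIC is the MIC in combination divided by the MIC alone. An index ≤0.5 was taken as synergy.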

Staphylococcus aureus [2] = assay: Synergistic antibacterial activity against multidrug-resistant Staphylococcus aureus isolate 1717 assessed as fractional Inhibitory concentration index in presence of amoxicillin by broth microdilution assay; format: functional; how it was run: as §1
Staphylococcus aureus [3] = assay: Synergistic antibacterial activity against multidrug-resistant Staphylococcus aureus isolate 3411 in presence of meropenem by broth microdilution assay; format: functional
Staphylococcus aureus [4] = assay: Synergistic antibacterial activity against multidrug-resistant Staphylococcus aureus isolate 2728 in presence of amoxicillin by broth microdilution assay; format: functional
How it was run: (§2)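 CLSI broth microdilution on clinical MRSA isolates. MICs were measured for the β-lactam alone, the test agent alone and the two combined. Compounds were dissolved in DMSO, and growth inhibition was scored by eye. FIC index is the sum, over both agents, of MIC in combination divided by MIC alone. An FIC index ≤0.5 was taken as synergy.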

Staphylococcus aureus [5] = assay: Synergistic antibacterial activity against multidrug-resistant Staphylococcus aureus isolate 3580 assessed as fractional Inhibitory concentration index in presence of cloxacillin by broth microdilution assay; format: functional
Staphylococcus aureus [6] = assay: Synergistic antibacterial activity against multidrug-resistant Staphylococcus aureus isolate 2919 in presence of cefuroxime by broth microdilution assay; format: functional; how it was run: as §2
Staphylococcus aureus [7] = assay: Antibacterial activity against multidrug-resistant Staphylococcus aureus isolate 1402 by broth microdilution assay; format: functional
How it was run: (§3)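 Broth microdilution MIC per CLSI guidelines against clinical MRSA isolates, for β-lactams and test compound alone and in combination. Compounds were dissolved in DMSO. Growth was read by eye, in duplicate. FIC index = FIC(compound) + FIC(drug); synergy defined as FIC index ≤0.5.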

Staphylococcus aureus [8] = assay: Synergistic antibacterial activity against multidrug-resistant Staphylococcus aureus isolate 2490 in presence of meropenem by broth microdilution assay; format: functional
How it was run: (§4)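 Clinical MRSA isolate panel; compound and β-lactam tested alone and in combination by CLSI broth microdilution, compounds dissolved in DMSO, growth inhibition scored by eye, run in duplicate. FIC index = FIC(compound) + FIC(drug), each the MIC in combination divided by the MIC alone; an index ≤ 0.5 was called synergy.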

Staphylococcus aureus [9] = assay: Synergistic antibacterial activity against multidrug-resistant Staphylococcus aureus isolate 3589 in presence of amoxicillin by broth microdilution assay; format: functional
Staphylococcus aureus [10] = assay: Synergistic antibacterial activity against multidrug-resistant Staphylococcus aureus isolate 1402 in presence of methicillin by broth microdilution assay; format: functional; how it was run: as §4
Staphylococcus aureus [11] = assay: Synergistic antibacterial activity against multidrug-resistant Staphylococcus aureus isolate 3332 in presence of methicillin by broth microdilution assay; format: functional; how it was run: as §2
Staphylococcus aureus [12] = assay: Synergistic antibacterial activity against multidrug-resistant Staphylococcus aureus isolate 3267 in presence of amoxicillin by broth microdilution assay; format: functional; how it was run: as §2
Staphylococcus aureus [13] = assay: Synergistic antibacterial activity against multidrug-resistant Staphylococcus aureus isolate 2973 in presence of cloxacillin by broth microdilution assay; format: functional; how it was run: as §2
Staphylococcus aureus [14] = assay: Synergistic antibacterial activity against multidrug-resistant Staphylococcus aureus isolate 2224 in presence of meropenem by broth microdilution assay; format: functional; how it was run: as §4
Staphylococcus aureus [15] = assay: Synergistic antibacterial activity against multidrug-resistant Staphylococcus aureus isolate 3332 in presence of cloxacillin by broth microdilution assay; format: functional; how it was run: as §2
Staphylococcus aureus [16] = assay: Synergistic antibacterial activity against multidrug-resistant Staphylococcus aureus isolate 2919 assessed as fractional Inhibitory concentration index in presence of cefuroxime by broth microdilution assay; format: functional
Staphylococcus aureus [17] = assay: Synergistic antibacterial activity against multidrug-resistant Staphylococcus aureus isolate 256 in presence of meropenem by broth microdilution assay; format: functional; how it was run: as §2
Staphylococcus aureus [18] = assay: Synergistic antibacterial activity against multidrug-resistant Staphylococcus aureus isolate 2901 assessed as fractional Inhibitory concentration index in presence of meropenem by broth microdilution assay; format: functional
Staphylococcus aureus [19] = assay: Synergistic antibacterial activity against multidrug-resistant Staphylococcus aureus isolate 2728 assessed as fractional Inhibitory concentration index in presence of methicillin by broth microdilution assay; format: functional
Staphylococcus aureus [20] = assay: Synergistic antibacterial activity against multidrug-resistant Staphylococcus aureus isolate 417 in presence of methicillin by broth microdilution assay; format: functional
Staphylococcus aureus [21] = assay: Synergistic antibacterial activity against multidrug-resistant Staphylococcus aureus isolate 1749 in presence of amoxicillin by broth microdilution assay; format: functional; how it was run: as §4
Staphylococcus aureus [22] = assay: Antibacterial activity against multidrug-resistant Staphylococcus aureus isolate 1717 by broth microdilution assay; format: functional; how it was run: as §3
Staphylococcus aureus [23] = assay: Antibacterial activity against Staphylococcus aureus ATCC 29213 harboring FtsZ 64 mutation after 20 hrs; format: functional; settings: ATCC 29213, 20 h
How it was run: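 Broth microdilution MIC per CLSI guidelines, compounds dissolved in DMSO. Resistant mutants were selected by serial passage of ATCC 29213 in LB at 37 °C with shaking at 250 rpm. Each 20 h culture started at half the MIC, and the concentration was doubled at each transfer. Growth inhibition was read by eye, in duplicate.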

Staphylococcus aureus [24] = assay: Synergistic antibacterial activity against multidrug-resistant Staphylococcus aureus isolate 200 assessed as fractional Inhibitory concentration index in presence of cefuroxime by broth microdilution assay; format: functional; how it was run: as §1
Staphylococcus aureus [25] = assay: Synergistic antibacterial activity against multidrug-resistant Staphylococcus aureus isolate 2901 in presence of cefuroxime by broth microdilution assay; format: functional; how it was run: as §2
Staphylococcus aureus [26] = assay: Synergistic antibacterial activity against multidrug-resistant Staphylococcus aureus isolate 1449 assessed as fractional Inhibitory concentration index in presence of cefuroxime by broth microdilution assay; format: functional; how it was run: as §1
Staphylococcus aureus [27] = assay: Synergistic antibacterial activity against multidrug-resistant Staphylococcus aureus isolate 200 in presence of cefuroxime by broth microdilution assay; format: functional; how it was run: as §4
Staphylococcus aureus [28] = assay: Synergistic antibacterial activity against multidrug-resistant Staphylococcus aureus isolate 2901 assessed as fractional Inhibitory concentration index in presence of cefuroxime by broth microdilution assay; format: functional
Staphylococcus aureus [29] = assay: Synergistic antibacterial activity against multidrug-resistant Staphylococcus aureus isolate 231 in presence of cefuroxime by broth microdilution assay; format: functional; how it was run: as §4
Staphylococcus aureus [30] = assay: Synergistic antibacterial activity against multidrug-resistant Staphylococcus aureus isolate 1717 assessed as fractional Inhibitory concentration index in presence of methicillin by broth microdilution assay; format: functional; how it was run: as §1
Staphylococcus aureus [31] = assay: Synergistic antibacterial activity against multidrug-resistant Staphylococcus aureus isolate 1136 in presence of meropenem by broth microdilution assay; format: functional; how it was run: as §4
Staphylococcus aureus [32] = assay: Synergistic antibacterial activity against multidrug-resistant Staphylococcus aureus isolate 2516 in presence of methicillin by broth microdilution assay; format: functional; how it was run: as §2
Staphylococcus aureus [33] = assay: Synergistic antibacterial activity against multidrug-resistant Staphylococcus aureus isolate 3580 in presence of methicillin by broth microdilution assay; format: functional
Staphylococcus aureus [34] = assay: Synergistic antibacterial activity against multidrug-resistant Staphylococcus aureus isolate 254 in presence of amoxicillin by broth microdilution assay; format: functional; how it was run: as §2
Staphylococcus aureus [35] = assay: Synergistic antibacterial activity against multidrug-resistant Staphylococcus aureus isolate 256 in presence of cefuroxime by broth microdilution assay; format: functional; how it was run: as §2
Staphylococcus aureus [36] = assay: Synergistic antibacterial activity against multidrug-resistant Staphylococcus aureus isolate 417 assessed as fractional Inhibitory concentration index in presence of cefuroxime by broth microdilution assay; format: functional
[37] = Tmax in Sprague-Dawley rat at 50 mg/kg, po by UPLC-MS/MS analysis; format: ADME, organism-based; settings: in vivo

For `CCCCCCCCCNc1ccc(F)c(C(N)=O)c1F`, the “fractional inhibitory concentration index (FICI)” value (Staphylococcus aureus [1]) was 0.6, the “fractional inhibitory concentration index (FICI)” value (Staphylococcus aureus [2]) was 1.1 and the MIC (Staphylococcus aureus [3]) was 4 µg/mL. For the same molecule, the MIC (Staphylococcus aureus [4]) was 8 µg/mL, the “fractional inhibitory concentration index (FICI)” value (Staphylococcus aureus [5]) was 0.5 and the MIC (Staphylococcus aureus [6]) was 2 µg/mL. It also gave an MIC (Staphylococcus aureus [7]) of 4 µg/mL (≈ 13.4 µM), an MIC (Staphylococcus aureus [8]) of 4 µg/mL and an MIC (Staphylococcus aureus [9]) of 8 µg/mL. For the same molecule, the MIC (Staphylococcus aureus [10]) was 2 µg/mL, the MIC (Staphylococcus aureus [11]) was 4 µg/mL and the MIC (Staphylococcus aureus [12]) was 2 µg/mL. For the same molecule, the MIC (Staphylococcus aureus [13]) was 1 µg/mL, the MIC (Staphylococcus aureus [14]) was 8 µg/mL and the MIC (Staphylococcus aureus [15]) was 2 µg/mL. The “fractional inhibitory concentration index (FICI)” value (Staphylococcus aureus [16]) was 0.3, the MIC (Staphylococcus aureus [17]) was 8 µg/mL and the “fractional inhibitory concentration index (FICI)” value (Staphylococcus aureus [18]) was 4. The “fractional inhibitory concentration index (FICI)” value (Staphylococcus aureus [19]) was 0.2, the MIC (Staphylococcus aureus [20]) was 2 µg/mL and the MIC (Staphylococcus aureus [21]) was 2 µg/mL. For the same molecule, the MIC (Staphylococcus aureus [22]) was 2 µg/mL (≈ 6.7 µM), the MIC (Staphylococcus aureus [23]) was 64 µg/mL (≈ 214 µM) and the “fractional inhibitory concentration index (FICI)” value (Staphylococcus aureus [24]) was 1. The MIC (Staphylococcus aureus [25]) was 2 µg/mL, the “fractional inhibitory concentration index (FICI)” value (Staphylococcus aureus [26]) was 1.5 and the MIC (Staphylococcus aureus [27]) was 2 µg/mL. The “fractional inhibitory concentration index (FICI)” value (Staphylococcus aureus [28]) was 0.1, the MIC (Staphylococcus aureus [29]) was 4 µg/mL and the “fractional inhibitory concentration index (FICI)” value (Staphylococcus aureus [30]) was 1.1. For the same molecule, the MIC (Staphylococcus aureus [31]) was 8 µg/mL, the MIC (Staphylococcus aureus [32]) was 4 µg/mL and the MIC (Staphylococcus aureus [33]) was 2 µg/mL. The MIC (Staphylococcus aureus [34]) was 8 µg/mL, the MIC (Staphylococcus aureus [35]) was 2 µg/mL and the “fractional inhibitory concentration index (FICI)” value (Staphylococcus aureus [36]) was 0.1. For the same molecule, the Tmax [37] was 2 h.

Source: ChEMBL document CHEMBL4330069, “Boosting the efficacy of anti-MRSA β-lactam antibiotics via an easily accessible, non-cytotoxic and orally bioavailable FtsZ inhibitor” (Eur J Med Chem, 2019)
